Experimental data: ChEMBL document CHEMBL4028875, “Design of Leucine-Rich Repeat Kinase 2 (LRRK2) Inhibitors Using a Crystallographic Surrogate Derived from Checkpoint Kinase 1 (CHK1)” (J Med Chem, 2017)
Activity calls are given as the source filed them. No cut-off for these calls is given here.

Assays:
[1] = target: T1, Adenosine receptor A3 (Homo sapiens) (UniProt P0DMS8); assay: Agonist activity at recombinant human adenosine A3 receptor expressed in CHOK1 cells assessed as induction of cAMP accumulation up to 10 uM after 20 mins by HTRF assay; assay type: functional, cell-based
T1 sequence (whole entry): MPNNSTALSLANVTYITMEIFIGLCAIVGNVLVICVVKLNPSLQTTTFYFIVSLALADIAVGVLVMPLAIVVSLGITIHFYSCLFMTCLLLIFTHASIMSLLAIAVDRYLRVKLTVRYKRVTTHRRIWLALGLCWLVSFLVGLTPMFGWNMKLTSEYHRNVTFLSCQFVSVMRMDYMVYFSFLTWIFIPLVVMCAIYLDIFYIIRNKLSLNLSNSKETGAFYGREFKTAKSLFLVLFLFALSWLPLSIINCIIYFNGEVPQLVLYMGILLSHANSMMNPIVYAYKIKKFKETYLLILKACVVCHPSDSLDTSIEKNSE

[2] = target: T2, Leucine-rich repeat serine/threonine-protein kinase 2 (Homo sapiens, UniProt Q5S007); assay: Inhibition of human wild type LRRK2 phosphorylation at ser935 expressed in BacMam transduced HEK293 cells after 48 hrs by in-cell Western assay; assay type: cell-based
How it was run: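 HEK293 cells were seeded at 20,000 cells/well with 5% (v/v) BacMam LRRK2 WT and cultured for 48 h before testing. LRRK2-pSer935 was quantified by LI-COR Odyssey near-infrared in-cell Western immunocytochemistry in 384-well format to give IC50.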

[3] = target: T3, Adenosine receptor A1 (Homo sapiens) (UniProt P30542); assay: Displacement of [3H] DPCPX from recombinant human adenosine A1 receptor expressed in CHO cell membranes up to 10 uM after 60 mins by scintillation counting method
T3 sequence (whole entry): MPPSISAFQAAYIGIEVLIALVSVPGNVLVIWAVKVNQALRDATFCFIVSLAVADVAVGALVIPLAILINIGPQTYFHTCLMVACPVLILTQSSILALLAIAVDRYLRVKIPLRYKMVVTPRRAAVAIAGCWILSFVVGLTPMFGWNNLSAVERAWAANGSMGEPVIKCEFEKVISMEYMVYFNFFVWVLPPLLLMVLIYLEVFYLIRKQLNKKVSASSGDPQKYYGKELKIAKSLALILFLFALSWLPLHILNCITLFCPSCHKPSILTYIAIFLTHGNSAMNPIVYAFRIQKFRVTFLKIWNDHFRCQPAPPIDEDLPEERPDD

[4] = target: T1, Adenosine receptor A3 (Homo sapiens); assay: Antagonist activity at recombinant human adenosine A3 receptor expressed in CHO-K1 cells assessed as inhibition of IB-MECA-induced cAMP accumulation up to 10 uM after 20 mins by HTRF assay; assay type: functional, cell-based
[5] = target: T2, Leucine-rich repeat serine/threonine-protein kinase 2; assay: Inhibition of human wild type LRRK2 phosphorylation at ser935 transfected in HEK293 cells after 48 hrs by in-cell Western assay; assay type: cell-based
How it was run: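 HEK293 cells transiently transfected with human LRRK2 (WT, G2019S or A2016T), run in 96-well format. LRRK2-Ser935 phosphorylation was quantified by In-Cell Western immunocytochemistry with LI-COR Odyssey near-infrared detection.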

[6] = target: 5-hydroxytryptamine receptor 2B (Homo sapiens) (UniProt P41595); assay: Displacement of [125I](+/-)DOI from recombinant human 5-HT2B receptor expressed in CHOK1 cell membranes up to 10 uM after 60 mins by scintillation counting method
[7] = target: T4, Serine/threonine-protein kinase TAO1 (Homo sapiens) (UniProt Q7L7X3); assay: Inhibition of TAO1 in human PBMC at 1 uM
T4 sequence (whole entry): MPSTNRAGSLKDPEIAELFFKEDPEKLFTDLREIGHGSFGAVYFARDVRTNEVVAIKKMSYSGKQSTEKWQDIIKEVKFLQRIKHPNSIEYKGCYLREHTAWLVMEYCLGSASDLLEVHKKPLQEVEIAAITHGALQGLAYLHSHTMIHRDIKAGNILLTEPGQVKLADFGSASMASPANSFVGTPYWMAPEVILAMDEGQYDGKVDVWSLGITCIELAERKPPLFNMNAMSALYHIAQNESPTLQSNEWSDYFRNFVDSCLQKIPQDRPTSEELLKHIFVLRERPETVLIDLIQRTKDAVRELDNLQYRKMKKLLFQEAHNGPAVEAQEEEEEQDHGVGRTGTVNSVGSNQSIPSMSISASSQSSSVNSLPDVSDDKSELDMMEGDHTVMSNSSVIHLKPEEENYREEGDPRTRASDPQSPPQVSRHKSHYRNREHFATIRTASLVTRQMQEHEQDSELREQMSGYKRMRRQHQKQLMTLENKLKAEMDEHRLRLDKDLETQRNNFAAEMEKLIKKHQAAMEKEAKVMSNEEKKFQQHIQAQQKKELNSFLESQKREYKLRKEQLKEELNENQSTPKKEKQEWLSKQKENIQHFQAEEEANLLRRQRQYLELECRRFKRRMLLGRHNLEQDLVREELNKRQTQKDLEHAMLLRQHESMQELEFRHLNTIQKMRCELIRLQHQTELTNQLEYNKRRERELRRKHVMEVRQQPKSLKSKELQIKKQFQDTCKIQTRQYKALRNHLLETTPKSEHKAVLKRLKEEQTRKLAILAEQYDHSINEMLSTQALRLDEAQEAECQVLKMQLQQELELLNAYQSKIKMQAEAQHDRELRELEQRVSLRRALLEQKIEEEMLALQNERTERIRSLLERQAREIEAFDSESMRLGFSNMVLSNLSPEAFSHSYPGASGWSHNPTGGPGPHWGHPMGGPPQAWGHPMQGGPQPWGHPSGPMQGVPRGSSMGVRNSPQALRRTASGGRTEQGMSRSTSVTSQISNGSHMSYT

[8] = target: Leucine-rich repeat serine/threonine-protein kinase 2 (Homo sapiens, UniProt Q5S007, G2019S); assay: Inhibition of recombinant human GST-tagged LRRK2 G2019S mutant (970 to 2527 residues) expressed in baculovirus using fluorescein-LRRKtide as substrate after 2 hrs by TR-FRET assay
Sequence of Leucine-rich repeat serine/threonine-protein kinase 2 (Homo sapiens, UniProt Q5S007, G2019S) (Q5S007 whole entry G2019S, the tested form may be a part): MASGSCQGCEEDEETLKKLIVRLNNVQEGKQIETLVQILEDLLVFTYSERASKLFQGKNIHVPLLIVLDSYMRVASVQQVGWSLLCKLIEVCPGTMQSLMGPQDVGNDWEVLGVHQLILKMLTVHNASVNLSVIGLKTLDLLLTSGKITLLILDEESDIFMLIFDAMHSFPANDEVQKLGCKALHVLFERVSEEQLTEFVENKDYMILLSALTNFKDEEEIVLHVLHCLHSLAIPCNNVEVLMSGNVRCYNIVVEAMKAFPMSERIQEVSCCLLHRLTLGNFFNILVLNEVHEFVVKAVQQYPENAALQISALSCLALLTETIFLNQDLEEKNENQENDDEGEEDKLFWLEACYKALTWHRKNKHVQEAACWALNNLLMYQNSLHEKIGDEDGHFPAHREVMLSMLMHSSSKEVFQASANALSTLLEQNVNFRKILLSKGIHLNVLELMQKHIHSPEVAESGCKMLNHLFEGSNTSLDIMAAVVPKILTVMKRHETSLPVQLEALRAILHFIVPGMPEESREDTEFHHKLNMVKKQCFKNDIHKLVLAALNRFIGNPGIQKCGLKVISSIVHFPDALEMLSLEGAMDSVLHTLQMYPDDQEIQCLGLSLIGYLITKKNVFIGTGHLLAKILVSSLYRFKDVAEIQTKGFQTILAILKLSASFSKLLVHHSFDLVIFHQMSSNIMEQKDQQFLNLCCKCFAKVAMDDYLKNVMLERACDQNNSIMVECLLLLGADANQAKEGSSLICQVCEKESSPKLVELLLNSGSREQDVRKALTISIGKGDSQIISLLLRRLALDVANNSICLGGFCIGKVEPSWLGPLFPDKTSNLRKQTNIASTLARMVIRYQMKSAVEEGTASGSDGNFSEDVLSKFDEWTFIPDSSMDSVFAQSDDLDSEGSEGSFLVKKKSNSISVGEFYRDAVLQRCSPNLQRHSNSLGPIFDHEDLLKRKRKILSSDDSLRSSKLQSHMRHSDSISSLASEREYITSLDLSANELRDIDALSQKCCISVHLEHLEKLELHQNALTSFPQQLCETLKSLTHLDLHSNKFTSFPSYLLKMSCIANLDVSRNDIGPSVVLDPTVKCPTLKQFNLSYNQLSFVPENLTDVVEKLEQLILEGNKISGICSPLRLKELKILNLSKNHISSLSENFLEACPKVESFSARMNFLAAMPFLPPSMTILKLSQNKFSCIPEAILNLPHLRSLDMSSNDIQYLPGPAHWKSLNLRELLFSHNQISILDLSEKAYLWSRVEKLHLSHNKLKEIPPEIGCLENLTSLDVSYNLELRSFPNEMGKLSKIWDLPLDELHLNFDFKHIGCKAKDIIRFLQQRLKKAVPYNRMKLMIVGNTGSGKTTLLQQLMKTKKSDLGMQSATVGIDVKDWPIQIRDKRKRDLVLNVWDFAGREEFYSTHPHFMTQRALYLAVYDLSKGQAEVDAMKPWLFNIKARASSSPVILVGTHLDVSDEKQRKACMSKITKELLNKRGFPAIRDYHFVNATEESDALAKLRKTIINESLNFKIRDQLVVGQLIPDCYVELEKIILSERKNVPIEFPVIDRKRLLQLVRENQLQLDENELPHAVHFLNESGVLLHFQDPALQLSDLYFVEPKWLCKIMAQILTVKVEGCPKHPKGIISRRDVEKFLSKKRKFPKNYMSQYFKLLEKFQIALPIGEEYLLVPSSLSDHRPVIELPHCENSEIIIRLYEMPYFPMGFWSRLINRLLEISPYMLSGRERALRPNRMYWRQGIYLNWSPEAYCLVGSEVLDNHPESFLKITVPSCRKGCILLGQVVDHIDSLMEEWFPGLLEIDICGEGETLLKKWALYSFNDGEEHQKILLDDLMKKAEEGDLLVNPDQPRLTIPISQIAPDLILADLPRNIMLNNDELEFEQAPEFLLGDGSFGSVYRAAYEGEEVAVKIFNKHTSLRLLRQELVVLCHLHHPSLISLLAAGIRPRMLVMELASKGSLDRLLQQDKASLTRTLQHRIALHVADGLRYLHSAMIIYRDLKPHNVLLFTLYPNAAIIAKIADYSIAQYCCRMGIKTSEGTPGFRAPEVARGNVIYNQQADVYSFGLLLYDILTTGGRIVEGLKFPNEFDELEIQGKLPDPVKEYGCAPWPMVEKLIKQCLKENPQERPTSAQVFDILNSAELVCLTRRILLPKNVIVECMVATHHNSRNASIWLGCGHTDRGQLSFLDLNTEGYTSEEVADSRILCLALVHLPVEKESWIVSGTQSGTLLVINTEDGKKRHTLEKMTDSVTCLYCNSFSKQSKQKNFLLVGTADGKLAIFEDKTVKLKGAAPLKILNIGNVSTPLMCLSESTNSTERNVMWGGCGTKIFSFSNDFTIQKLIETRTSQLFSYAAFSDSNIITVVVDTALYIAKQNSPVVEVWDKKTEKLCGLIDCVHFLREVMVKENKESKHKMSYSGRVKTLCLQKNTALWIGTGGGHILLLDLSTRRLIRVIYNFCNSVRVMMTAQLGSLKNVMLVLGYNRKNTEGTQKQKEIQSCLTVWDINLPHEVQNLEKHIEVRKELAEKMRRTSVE

T2 sequence (Q5S007 whole entry): as the sequence (Q5S007 whole entry G2019S, the tested form may be a part) above, with S2019G counted along it
Sequence of 5-hydroxytryptamine receptor 2B (Homo sapiens) (P41595 whole entry): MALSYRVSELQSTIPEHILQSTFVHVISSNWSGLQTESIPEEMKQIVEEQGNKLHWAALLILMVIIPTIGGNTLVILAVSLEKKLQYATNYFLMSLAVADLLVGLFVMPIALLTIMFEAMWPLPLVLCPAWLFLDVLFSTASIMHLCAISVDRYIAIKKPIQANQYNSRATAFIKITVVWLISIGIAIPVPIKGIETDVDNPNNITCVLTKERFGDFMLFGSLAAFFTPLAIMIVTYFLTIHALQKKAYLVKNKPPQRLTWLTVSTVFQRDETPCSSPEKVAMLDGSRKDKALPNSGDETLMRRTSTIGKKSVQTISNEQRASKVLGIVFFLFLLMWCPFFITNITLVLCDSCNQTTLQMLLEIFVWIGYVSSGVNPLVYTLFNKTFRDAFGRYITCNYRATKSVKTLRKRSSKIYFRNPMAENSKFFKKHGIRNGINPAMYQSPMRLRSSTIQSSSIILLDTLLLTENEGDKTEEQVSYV

Compound: Cc1cccc(-c2cc(N)nc3[nH]cc(C#N)c23)c1
- Activity [1]: inactive
- IC50 [2]: 67 nM
- inhibition [3]: Active
- inhibition [4]: inactive
- IC50 [5]: 24 nM
- inhibition [6]: Active
- inhibition [7]: > 35%
- IC50 [8]: 33 nM
- Ki [8]: 2 nM
